Source: the EternaBench riboswitch data

Test system: MS2 coat protein
Assay: apparent Kd, MS2 coat protein; higher = weaker binding; RNA-MaP array; FMN 200 µM where present
In short: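 Green signal was scaled to red-channel RNA signal and control-cluster median Fmax, and the apparent Kd was taken as the median of filtered per-cluster binding-curve fits. The binding series used SNAP-549-labelled MS2 coat protein from 0.7 or 1.5 nM, doubling to 3 µM, on designs transcribed by stalled E. coli RNA polymerase on Illumina sequencing-chip clusters. Each series ran without and then with constant ligand in 100 mM Tris-HCl pH 7.5, 80 mM KCl, 4 mM MgCl2, BSA, DTT, yeast tRNA and Tween-20.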

[1] = designed as: ON switch for flavin mononucleotide, no ligand
[2] = ligand present: flavin mononucleotide, designed as: ON switch for flavin mononucleotide
[3] = designed as: OFF switch for flavin mononucleotide, no ligand
[4] = ligand present: flavin mononucleotide, designed as: OFF switch for flavin mononucleotide

Sequence	apparent Kd [1]	apparent Kd [2]	apparent Kd [3]	apparent Kd [4]
CGGUACAUCGGAGGAUAUCAUGUAAAUACAUGAGGAUCACCCAUGUCGAUGGAGACAUCGGAGAUUGAGAAGGCCGAUGUACCG	186 nM	9.27 nM	–	–
CUUAUGUGAGGAUAUCAGUAGUGAUACGAUAGUAUUACUGCUGAGAAGGUACAUGAGGAUCACCCAUGUUCCUC	–	–	17.1 nM	20.4 nM
GUAGAGUAGUGAGGAUAUACGAGUUCGAUAGAACGGCGAUCCAAUAAUACAUGAGGAUCACCCAUGUAGAAGGCACUUCUCUAC	–	–	9.33 nM	112 nM
UUACAGCACGGGUAGGAUAUGUAGGGUGGUACAUGAGGAUCACCCAUGUAUCCACCCUUCUAACGGCAGAAGGGCCUGUCGCUGC	31.8 nM	20.9 nM	–	–
UUUGCAACAUGAGGAUCACCCAUGUAGGAUAUCGCUAUUGUAAUCAUGAAACAUGAUUACAAUAGCGAGAAGGACAUAUGUCCC	–	–	7.56 nM	8.59 nM
UUUUCCGGGCAGAAGGGUCCUCACAUGAGGAUCACCCAUGUAAACGCGGAUAGGAUAUGCCACUGGGCUCGAUAAGAGUGGUUC	409 nM	160 nM	–	–
AUAUGAUAGAUAGGAUAUACUGUGGUUGAAUGUGUAGAAGGAUCGAUAGGGAAAUGUACAUGAGGAUCACCCAUGUUGUGGAUU	48.4 nM	39.9 nM	–	–
CUUUGGUCAGGAUAUGGUGGGCUGGUCGCGCGGCCGGGUGGCCAGAAGGGACAUGAGGAUCACCCAUGUACGGC	–	–	35.5 nM	59.7 nM
ACUUAUGAAGGAUAUACUGGCGACAUGCGCUCAACACGCGCACAUGAGGAUCACCCAUGUAGAAGGUCAAACAU	–	–	27.5 nM	45.5 nM
CUAUCGAGGUCACUCGUUAUCACACCAGAAGGGACGGAGGCACAUGAGGAUCACCCAUGUCCUAGUCAGGAUAUGGGUGAGUAG	25.6 nM	5.16 nM	–	–
AGCGCGGUCUCGCAGGAUAUCCACAAUCCUACAUGAGGAUCACCCAUGUCGCUGCAGGAUAUUAGGGAGAAGGGUGAUGCCGCGC	34.5 nM	20.7 nM	–	–
GUAUGCAAGUAGAAGGACGGAUAUUUUGAAAACGUAGGAUAUACAGAAUCAUAUCCACAUGGAUACAUGAGGAUCACCCAUGUA	–	–	12 nM	11.8 nM
UGUGCGUCAGGAUAUUCUACUUAUUACAUGAGGAUCACCCAUGUGUAUGUACAAGGGUGUGAAGAAGGGACUUGUC	–	–	935 nM	305 nM
UGAAAUAGAGGAUAUACAUGAGGAUCACCCAUGUGAUCCUCCGGAGUAGGCCGUUUAUGUAGAAGGCUGAUGAA	–	–	48.9 nM	48.3 nM
ACAUGAGAUUUAGGAUAUAUAGUACCUACAUGUGACAUGAGGAUCACCCAUGUGGUAAGUAUGACAUAGAAGGAAAAGAUAUGU	66 nM	67 nM	–	–
UGCUACGUUUCGUAGCAGCUAGGUGAGGAUAUUCAAUUUUUCACAUGAGGAUCACCCAUGUAUGUGAAGAAGGCGCCUAGAAAC	11.6 nM	4.61 nM	–	–
UCAGGCUUCGAGAAGGACAUGAGGAUCACCCAUGUUAAUUUGAAGCAGCCGUGAGGCUGCAUCAUGUAGGAUAUCGGAGUCUGC	–	–	6.17 nM	10.2 nM
AACAAUCUAUCUGAGGAUAUCAUGAAAUAAACAUGAGGAUCACCCAUGUGCAGGAAAUCUGCAUAUGAGAAGGCAGAUAGAUUGA	1340 nM	56.1 nM	–	–
CUACAUGAGGAUCACCCAUGUGCGCACUGGAUCAGUGCGCGCAGAAGGGCCAUGGAGAAAGCCAGGCAGGAUAUGCAAAGGGCU	288 nM	226 nM	–	–
AGCUAGUCAGGAUAUACGAACAUGUCAAAAGACGUGAACCCACAUGAGGAUCACCCAUGUAGAAGGGACUAGCA	–	–	26 nM	65.7 nM
GAAGCUCUGCAGCGAUUAGCUACAUGAGGAUCACCCAUGUGGGAGGAUAUACGUCGCUCCGCGGAGUAGAAGGCUUACAUGCGG	–	–	9.86 nM	21.7 nM
AGGCCACAAGGAUAUACAUGAGGAUCACCCAUGUAGAAAGACGUGUGGUCAUGUUCGAGUAGAAGGUGUAGCGG	–	–	12.9 nM	12.7 nM
GAGCGAAAGCUCAAUGUCGAUAGCAGAAGGACAUCCAAUAACAUGAAAACAUGAGGAUCACCCAUGUAGGAUAUGCUAUCGACU	–	–	5.55 nM	6.55 nM
CCAUGGAAUGUAGGAUAUGUCUGACAAAGUCAGACAGAAGGACAUGAGGAUCACCCAUGUAGGAAACAACCACAUAAACCAUGG	–	–	6.83 nM	7.08 nM

Sequence	apparent Kd [1]	apparent Kd [2]	apparent Kd [3]	apparent Kd [4]
AAAAAUGGAGGAUAUACAUGAGGAUCACCCAUGUGUGGCCAUACUAUGUGCUCGUCAGGUAGAAGGCCAAAAAA	–	–	28.7 nM	46 nM
UAUAUGUGAGGAUAUCAGGUGUGCUAGCGUACUGGUACAUCUGAGAAGGCACAUGAGGAUCACCCAUGUUUCUU	–	–	26.3 nM	88 nM
UAUUAGUAAGGAUAUCUCGUCAUGGACGUGAGUCCAUGACGAGAGAAGGUACAUGAGGAUCACCCAUGUUCAUU	–	–	15.9 nM	18.3 nM
AUAGGCCUAGGAUAUACAUGAGGAUCACCCAUGUUAAUAUUUCAAUCAUGAUAAACGUGUAGAAGGAGGAAUAA	–	–	25.9 nM	28.6 nM
ACGACGAAAGUCGAACGAUGUAGCAGAAGGACAUGAGGAUCACCCAUGUCAGCUGUGACCAAAAUGUAGGAUAUGCUACAUCGA	–	–	71.1 nM	90.8 nM
AGAAAACAUGAGGAUCACCCAUGUCAGGAUAUCUCCAAGGCUUAACAUCCAGCCCUGCAGAGAAGGGACGGGUG	–	–	87.9 nM	225 nM
AGCUGACGAGGAUAUACAUGAGGAUCACCCAUGUUGGUUCAGCGACUUCGGUCGCAAUGUAGAAGGCGUCAGCU	–	–	450 nM	327 nM
UAUCUAUUUAUGGGAUUAGAAUAUGAGGAUAUCAUUUAUUUAUACAUGAGGAUCACCCAUGUUUCUGAGAAGGCAUAUUUAAUA	20.3 nM	6.73 nM	–	–
CUUUUGUGAGGAUAUUAGUAGUAUAUAAAUAAAAUUACUACUGAGAAGGCACAUGAGGAUCACCCAUGUUCCUC	–	–	32.7 nM	124 nM
CUAAAUCAUGUAGGAUAUGCAUGGCGAAGCUACGCAGAAGGACAUGAGGAUCACCCAUGUCUCUCCGUCUGCGUACAGACGGAG	–	–	20.5 nM	119 nM
GCAUGCGUUCGAGGAUAUCGGUGAGAAACGGAACGAGAAGGCGAUCGAAUGUCACAUAUUAUGUACAUGAGGAUCACCCAUGUA	126 nM	37.8 nM	–	–
AUUGCUCGAGAGAAGGGAACAUGAGGAUCACCCAUGUUACCUCACCUGGUGACGGAACUCCAAGUUCAGGAUAUCUCGAACGAU	–	–	5.63 nM	8.13 nM
CCGGAAAUACAGGAUAUCGUAUCGGAUACGAUACGAGAAGGGUAUACAUGAGGAUCACCCAUGUGUCCUACCGG	–	–	25.1 nM	32 nM
UGUCGGAGCAGAGGAUAUUACAUGAGGAUCACCCAUGUAUGAACCAAUAGCUGGAAACAGCAAUGUAAGAAGGCUGCUCCCACA	–	–	12 nM	138 nM
AUGGUUGUCGUAGGAUAUGUAGGAUAUUCCUACAUGAGGAUCACCCAUGUUCGCAUGGAAGAAGGACAGAAGGACGAUGACCAU	1150 nM	9.7 nM	–	–
CACUGCAUGUAAGGAUAUCGACUGGAUAACAGUCGAGAAGGUACAUGAGGAUCACCCAUGUAAGCAGUGAAUAAUAAUAAUAAU	–	–	13.2 nM	25.2 nM
GUGGACGUCGUAGGAUAUGUAGGAUAUUCCUACAUGAGGAUCACCCAUGUUGACAUGGAAGAAGGACAGAAGGACGAUGUCCAU	262 nM	4.51 nM	–	–
AGAUGGCGAGGAUAUACAUGAGGAUCACCCAUGUGAAGAAUAAUAGUGAGGAAGAAAAGUAGAAGGCGCUGUCA	–	–	45.5 nM	209 nM
UAUUUUUAUGUAAGGAUAUGGGUUUGGUUGCGGGCUUAGAAGGUACAUGAGGAUCACCCAUGUAUUUUGUGCAU	–	–	32.8 nM	35.3 nM
UCAUUUAUCACAGGAUAUAUUAGUAUACAGUUGUUUGGCUCUUACAUAUUAAUAGAAGGGUGCAACAUGAGGAUCACCCAUGUA	262 nM	102 nM	–	–
CCACGUCACAUUAACAUGAGGAUCACCCAUGUCUCUUGACAUGAGGAUAUGGAUCCUAAUUGGAUCCAGAAGGCAUGGACGUGG	1370 nM	99.8 nM	–	–
AGUUUUGUACAUGAGGAUCACCCAUGUUAAUAUGUGGUAGUCAGAAGGCAUUGUUAGAGUUUUAAUGAGGAUAUGAAUAUUCUG	38.3 nM	25 nM	–	–
GCUAGGCAUGUCAGGAUAUGCUGUACCUUGGUACAGCAGAAGGGACAUGAGGAUCACCCAUGUGCCUAUCUAGC	–	–	42.9 nM	419 nM
GUAGAGUAGUGAGGAUAUACGAGCUCGAUAGAGCGGCGAUCCAUUAAUACAUGAGGAUCACCCAUGUAGAAGGCACUUCUCUAC	–	–	5.83 nM	72 nM
